From ChEMBL document CHEMBL1143032, “The concise synthesis of chalcone, indanone and indenone analogues of combretastatin A4” (Bioorg Med Chem, 2007)

What was measured:
CA46 = test: Growth inhibition of CA46 cells; type: functional; settings: Homo sapiens
[1] = Inhibition of bovine brain tubulin polymerization; parameters: species or system Bos taurus
How it was run: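 Tubulin assembly assay. The parameter measured was inhibition of the extent of assembly.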

MCF7 = test: Growth inhibition of MCF7 cells after 48 hrs; type: functional; settings: Homo sapiens, MCF7, 48 h

## COc1ccc(-c2[nH]c3cc(OC)ccc3c2C(=O)c2cc(OC)c(OC)c(OC)c2)cc1
CA46
  GI50: 45 nM

## COc1ccc(/C=C(\C(=O)c2cc(OC)c(OC)c(OC)c2)c2ccc(OC)cc2)cc1
[1]
  IC50: 6600 nM
MCF7
  GI50: > 1000 nM

## COc1ccc(C2=C(C(=O)c3cc(OC)c(OC)c(OC)c3)C(=O)c3cc(OC)c(OC)c(OC)c32)cc1O
[1]
  IC50: 20000 nM

## COc1ccc(C2=C(C(=O)c3cc(OC)c(O)c(OC)c3)c3cc(O)c(OC)cc3C2=O)cc1O
[1]
  IC50: 36000 nM

## COc1ccc(/C=C(/C(=O)c2cc(OC)c(OC)c(OC)c2)c2ccc(OC)cc2)cc1
[1]
  IC50: 2500 nM
MCF7
  GI50: > 1000 nM

## COc1ccc(/C=C\c2cc(OC)c(OC)c(OC)c2)cc1O [COMBRETASTATIN A4]
MCF7
  GI50: 26 nM
